This is a sample that favours compounds with a hit; in the whole collection about 3.7% have one here.
GPR7 antagonist = human neuropeptides B/W receptor 1 antagonism; GPR7-expressing cells, fluorescence antagonist assay; inhibition, % at 4.4 µM; hit rate 1.1% among 290,000; AID 1861; in the data active = inhibition above about 16%, passing the limit was not always enough;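 also: cells stimulated with the agonist NPW; 0% = agonist with vehicle and 100% = vehicle without agonist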
OX1R antag-1 = human HCRTR1 antagonism; AID 434989; inhibition, % at 5 µM; O43613; CHO/OX1R cells, Fluo-8 calcium fluorescence, orexin A; hit rate 0.43% among 330,000;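 active = inhibition above its plate's threshold, mean inhibition of all tested compounds on the plate plus 3 SD, cut at about 37% in these data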;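 also: 0% = orexin A challenge wells and 100% = SB-334867-A antagonist wells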
OX1R antag-2 = OX1R (human) antagonism; O43613; OX1R-expressing cells, FRET antagonist read-out; inhibition, % at 6.6 µM; hit rate 1.8% among 330,000; in the data active = inhibition mostly above about 38%, no sharp cut-off; inactive = mostly below about 40%;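 also: 0% = agonist challenge alone and 100% = reference antagonist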
EP2 modulator = EP2 receptor (human) modulation; hit rate 0.83% among 260,000; induction, % at 25 µM; P43116; EP2-expressing cells, cAMP HTRF FRET, PGE2 co-stimulation;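 active = compounds whose cAMP rise, as percent of the full-agonist control response, exceeds 60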;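 also: rat C6 glioma line stably carrying human EP2 under a CMV promoter; the protocol text gives 20 µM as final concentration; 100% = response of wells given 1 µM PGE2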
Target sequence (P43116 whole entry, looked up): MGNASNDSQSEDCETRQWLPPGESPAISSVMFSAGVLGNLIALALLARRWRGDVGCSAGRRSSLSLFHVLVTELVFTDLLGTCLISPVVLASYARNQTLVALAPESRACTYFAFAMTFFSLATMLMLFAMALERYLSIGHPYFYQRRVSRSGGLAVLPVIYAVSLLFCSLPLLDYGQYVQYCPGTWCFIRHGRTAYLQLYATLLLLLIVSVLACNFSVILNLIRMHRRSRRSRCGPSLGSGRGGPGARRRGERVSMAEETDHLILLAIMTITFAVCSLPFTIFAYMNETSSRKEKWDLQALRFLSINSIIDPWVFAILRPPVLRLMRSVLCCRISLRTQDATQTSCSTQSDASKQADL
CHO parental Ca = counter-screen for OX1R antagonists: effect in parental CHO cells | parental CHO-K1, ATP-induced calcium, Fluo-8 fluorescence | hit rate 0.63% among 330,000 | inhibition, % at 5.6 µM;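 active = inhibition above that plate's mean sample inhibition plus 3 SD, cut at about 26% in these data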;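 also: 0% = ATP-challenged DMSO wells and 100% = DMSO wells without ATP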
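Test system: parental CHO cells; detection: calcium-sensitive Fluo-8 fluorescence; evaluation: percent inhibition of calcium signal; also added: ATP as calcium-mobilizing challenge; repeats: one well per compound; control set: ATP-challenged DMSO wells low, unchallenged DMSO wells high; compound: single nominal dose of 5.6 µM per compound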
PGE2 EP2 inh = blocks the human prostaglandin E2 receptor EP2 | P43116 | C6 glioma cells expressing human EP2, cAMP TR-FRET; cells stimulated with saturating PGE2 | inhibition, % at 25 µM | hit rate 0.52% among 260,000;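 active = percent inhibition above 40 after rounding to a whole number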;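 also: rat C6 glioma host cells with rolipram phosphodiesterase inhibitor present; the protocol text gives 20 µM as final concentration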
The depositor's hits bear a star; . = no result shown.

SMILES | GPR7 antagonist | OX1R antag-1 | OX1R antag-2 | EP2 modulator | CHO parental Ca | PGE2 EP2 inh
NCCC1([N+](=O)[O-])CCNCC1 | . | . | . | 8 | . | 50*
COC(=O)C1CCCN1S(=O)(=O)c1ccc([N+](=O)[O-])cc1 (centres undefined) | 14 | 0 | 36* | . | 18 | .
CN(c1ccccc1)S(=O)(=O)c1ccc(Cl)c(C(=O)NCc2ccccc2CN2CCCC2)c1 | . | -25 | 10 | . | -30 | .
CCCCCn1c(=O)[nH]c2cc(C(=O)NCCc3ccc(OC)c(OC)c3)ccc2c1=O | 5 | -18 | 16 | -1 | -8 | 4
COc1cc(C(N)=O)cc(Br)c1OCc1ccccc1 | -5 | -9 | -2 | 32 | 4 | 7
CCCNC(=O)c1ccc(N2CCC3(CC2)CC(c2cccc(Br)c2)=NO3)c(NC(=O)c2c(Cl)cccc2Cl)c1 | . | -31 | 13 | . | -20 | .
COCCNc1cc(C)nc2cc(-c3ccc(C)cc3)nn12 | 4 | -24 | 31 | 62* | -16 | 9
COCc1ccc(C(=O)Nc2cccc(S(=O)(=O)N(C)c3ccccc3)c2)cc1 | . | -19 | 15 | . | -2 | .
C/C(CCc1ccccc1)=N\NC(=S)NCCc1ccccc1 | -2 | -13 | 3 | . | -1 | .
Fc1ccc(C2=NN3C(C2)c2ccccc2OC3c2ccncc2)cc1 (centres undefined) | . | . | . | 18 | . | 10
Oc1ccc(-c2cnns2)c(O)c1 | 14 | -3 | 4 | -46 | -2 | 15
Cc1ccc(CN2CCC(CNC(=O)Nc3ccccc3F)CC2)cc1 | -5 | -14 | -4 | . | -9 | .
Cc1cc2c(cc1C)NC(CC(=O)NCc1ccccc1)C(=O)N2 (centres undefined) | 7 | 2 | 35* | -8 | -14 | 5
COc1cc(/C=C2\C(=O)NC(=S)N(c3ccc(Br)cc3C)C2=O)ccc1O | . | . | . | -95 | . | 74*
Cc1sc2ncnc(NCC(O)c3ccc([N+](=O)[O-])cc3)c2c1C (centres undefined) | 19 | 13 | 28 | . | 35* | .
O=C(Cn1cnc2c(NCc3ccccc3)ncnc21)NCCc1cc2ccccc2[nH]1 | . | 13 | 34* | . | -2 | .
N/C(=N\OC(=O)CCCOc1ccccc1)c1cccc(Br)c1 | -2 | -5 | 9 | -11 | -2 | 5
CC1(C)CSC(=NCCc2ccccc2)N1C(=O)c1ccc(C#N)cc1 | 20* | -12 | 14 | 10 | -9 | 5
CCOc1ccc(S(=O)(=O)Nc2nc3ccccc3nc2-n2ccc(=NC(=O)c3cccs3)cc2)cc1 | 2 | -1 | 19 | 0 | -4 | 45*
O=S(=O)(N1CCCCC1)N1CCCN(S(=O)(=O)N2CCCCC2)CC1 | -9 | -29 | 13 | 3 | -11 | 12
O=c1oc2ccccc2c(Nc2ccc3ncccc3c2)c1[N+](=O)[O-] | -11 | -11 | 21 | -18 | -18 | 0
COc1cc(/C=N/N2C(=O)CSC2=S)ccc1O | -5 | 14 | 21 | 12 | 8 | 8
Cc1ccc2c(c1)COc1c3ccc(C(=O)NCCO)cc3nn1-2 | . | -13 | 61* | -23 | 1 | 10
Oc1[nH]c(=S)sc1/C=C1\C(c2ccccc2)=Nc2ccccc21 | 5 | 23 | 76* | 0 | 18 | 15
CCn1c2ccccc2c2nnc(SCC(N)=O)nc21 | -13 | -13 | 45 | 16 | -4 | .
SMILES | GPR7 antagonist | OX1R antag-1 | OX1R antag-2 | EP2 modulator | CHO parental Ca | PGE2 EP2 inh
Cc1nnc2nc(-c3ccccc3)nc(-c3ccccc3)n12 | 6 | -32 | -4 | 82* | -21 | 6
COc1ccc(N2CC(C(=O)OCC(=O)Nc3ccc(F)c(Cl)c3)CC2=O)cc1 (centres undefined) | . | . | . | -25 | . | 8
COc1ccc(NS(=O)(=O)c2ccc(S(=O)(=O)N3CCOCC3)cc2)cc1 | 10 | -11 | 16 | -50 | 2 | 7
COc1ccc(-c2ccc(=O)n(Cc3cccc([N+](=O)[O-])c3)n2)cc1 | 39* | -6 | 31 | -42 | 4 | 7
CCOC(=O)C1CCCN(C(=O)Cn2sc3nc(C)cc(C)c3c2=O)C1 (centres undefined) | 7 | 4 | 10 | -15 | -3 | 115*
COc1cc(/C=C2\NC(=S)N(C)C2=O)ccc1O | 6 | 2 | 20 | -9 | -6 | 7
Cc1ccsc1C(=O)C1CCCN(Cc2cccn2-c2ccc(Cl)cn2)C1 (centres undefined) | 39* | -19 | 17 | -27 | -9 | 1
Cc1cccc(N(CC(=O)Nc2ccccc2-c2ccccc2)S(=O)(=O)c2ccccc2)c1C | -18 | 2 | 36 | 64* | -22 | 2
Cc1sc2nc(C(C)C)n(C3CCN(C(=O)C4CCCO4)CC3)c(=O)c2c1C (centres undefined) | . | . | . | 26 | . | 6
